Experimental findings from ChEMBL document CHEMBL1212838, “Investigations on the 2-thiazolylhydrazyne scaffold: synthesis and molecular modeling of selective human monoamine oxidase inhibitors” (Bioorg Med Chem, 2010) are described below.

Data set [1] has as its target T1, Amine oxidase [flavin-containing] B (Homo sapiens, UniProt P27338).
T1 sequence (P27338 whole entry): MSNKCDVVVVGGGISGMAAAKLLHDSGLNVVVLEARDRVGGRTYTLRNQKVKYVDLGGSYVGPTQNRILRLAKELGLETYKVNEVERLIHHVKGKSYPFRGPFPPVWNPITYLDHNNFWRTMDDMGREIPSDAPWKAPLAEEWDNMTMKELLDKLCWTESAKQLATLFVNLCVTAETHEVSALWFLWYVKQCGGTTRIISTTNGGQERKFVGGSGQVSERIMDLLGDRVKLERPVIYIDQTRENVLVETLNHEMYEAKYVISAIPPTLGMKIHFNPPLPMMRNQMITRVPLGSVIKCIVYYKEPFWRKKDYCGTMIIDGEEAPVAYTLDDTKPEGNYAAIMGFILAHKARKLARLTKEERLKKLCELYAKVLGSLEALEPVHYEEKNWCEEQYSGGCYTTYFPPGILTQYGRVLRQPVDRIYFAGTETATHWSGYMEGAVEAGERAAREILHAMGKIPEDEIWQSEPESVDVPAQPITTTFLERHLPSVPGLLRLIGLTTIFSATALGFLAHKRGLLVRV

Data set [2] deals with T2, Amine oxidase [flavin-containing] A (Homo sapiens, UniProt P21397).
T2 sequence (P21397 whole entry): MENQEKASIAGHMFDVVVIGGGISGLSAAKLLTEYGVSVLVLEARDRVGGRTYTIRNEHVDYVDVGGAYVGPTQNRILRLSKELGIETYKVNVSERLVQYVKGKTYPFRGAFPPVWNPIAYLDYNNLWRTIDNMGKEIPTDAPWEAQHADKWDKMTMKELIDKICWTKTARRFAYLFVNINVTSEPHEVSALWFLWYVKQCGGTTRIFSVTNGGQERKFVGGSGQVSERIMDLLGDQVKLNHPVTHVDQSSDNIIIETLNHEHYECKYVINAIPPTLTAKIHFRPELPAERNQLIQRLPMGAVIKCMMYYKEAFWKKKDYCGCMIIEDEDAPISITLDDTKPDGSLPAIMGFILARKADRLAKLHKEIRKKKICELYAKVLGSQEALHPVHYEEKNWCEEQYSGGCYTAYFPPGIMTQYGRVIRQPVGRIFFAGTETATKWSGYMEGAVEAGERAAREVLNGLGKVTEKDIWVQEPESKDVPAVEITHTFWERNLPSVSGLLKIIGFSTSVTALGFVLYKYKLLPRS
Briefly: Inhibition of human MAOA by fluorimetry.

The species named for another data set is Homo sapiens. The data set is described as follows: Selectivity index, ratio of IC50 for human recombinant MAOA to IC50 for human recombinant MAOB.
The target in data set [3] is T1, Amine oxidase [flavin-containing] B. Briefly: Inhibition of human MAOB at 100 uM by fluorimetry. An outline of the steps:
(§1)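 Recombinant human MAO-A or MAO-B, each at an amount set to oxidize 165 pmol p-tyramine/min, preincubated 15 min at 37 °C with compound in 0.05 M sodium phosphate pH 7.4. Reaction started with final 200 µM Amplex Red, 1 U/mL HRP and 1 mM p-tyramine. Resorufin fluorescence (ex 545, em 590 nm) read over 15 min at 37 °C; enzyme-free background subtracted.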

In data set [4] the target is T2, Amine oxidase [flavin-containing] A. Briefly: Inhibition of human MAOA at 100 uM by fluorimetry. Summed up:
as §1

The target is the same in data set [5]. Briefly: Inhibition of human MAOA at 100 nM.
The target is the same in data set [6]. The data set is described as follows: Reversible inhibition of human MAOA at 100 uM by centrifugation-ultrafiltration method. Summed up: (§2)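 Reversibility test: hMAO-A or hMAO-B with compound was ultrafiltered on a 30 kDa membrane. Retained enzyme was resuspended in sodium phosphate buffer at 4 °C and recentrifuged, three centrifugations in all. An aliquot was then assayed fluorimetrically with p-tyramine/Amplex Red. Percent inhibition was computed for washed and unwashed samples against vehicle controls; n = 5.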

Data set [7] shares this target. Briefly: Reversible inhibition of human MAOA at 500 nM by centrifugation-ultrafiltration method. Summed up:
as §2

Data set [8] has the same target. Briefly: Inhibition of human MAOA at 500 nM. An outline of the steps:
as §2

Data set [9] has as its target T1, Amine oxidase [flavin-containing] B. The data set is described as follows: Inhibition of human MAOB at 5 nM by centrifugation-ultrafiltration method. Summed up: as §2
The target is the same in data set [10]. The data set is described as follows: Inhibition of human MAOB at 5 uM.
Data set [11] has the same target. Briefly: Inhibition of human MAOB at 1 uM by fluorimetry.

The IC50 is the concentration that gives 50% inhibition. Consider `COc1cccc(-c2csc(N/N=C3\CCCC(C)C3)n2)c1` (configuration not stated), for which the IC50 in data set [1] came to 72.7 nM; in data set [2], 679 nM. For the same compound, the Ratio IC50 in the data set filed under Homo sapiens was 9.3.

In the case of `COc1cccc(-c2csc(NN=C3CCC(C)CC3)n2)c1` (configuration not stated), the figures for the IC50 in data set [1] and in data set [2] were 35.5 nM and 749 nM, respectively. In addition, the Ratio IC50 in the data set listed under Homo sapiens was determined as 21.

As usually defined, the inhibition is how much of the control response was suppressed. A high value points to a strong effect. In the case of `COc1cccc(-c2csc(N/N=C(\C)c3ccccn3)n2)c1`, the inhibition at 100 µM in [3] and in [4] was 40% in each case.

On to `COc1cccc(-c2csc(NN=C3CCCCC3)n2)c1`, for which the IC50 in [1] came to 31.9 nM; in data set [2] it was 1910 nM. In addition, the Ratio IC50 in the data set filed under Homo sapiens turned out to be 60.

Regarding `COc1cccc(-c2csc(NN=C(C)C)n2)c1`, the values for the IC50 in [1] and in [2] were 5070 nM and 4430 nM, respectively. In addition, in the data set filed under Homo sapiens, the Ratio IC50 turned out to be 0.87.

Take `COc1cccc(-c2csc(NN=C3CCCCCC3)n2)c1`: the values for the IC50 in data set [1] and in data set [2] were 29.5 nM and 1780 nM, respectively. For the same compound, the Ratio IC50 in the data set listed under Homo sapiens worked out at 60.

Take `COc1cccc(-c2csc(N/N=C(\C)c3cccc4ccccc34)n2)c1`: the “inhibition (INH)” value in data set [3] (100 µM) was “Not Active”. The compound further had an inhibition at 100 µM in [4] of 40%.

Consider `COc1cccc(-c2csc(N/N=C(\C)c3ccco3)n2)c1`, for which the IC50 was 1680 nM in [1] and 333 nM in [2]. Also, in the data set filed under Homo sapiens, the Ratio IC50 was determined as 0.2.

With `CCC/C(C)=N/Nc1nc(-c2cccc(OC)c2)cs1`, the IC50 worked out at 871 nM in data set [1] and 1310 nM in data set [2]. Besides, the Ratio IC50 in the data set filed under Homo sapiens stood at 1.5.

As for `COc1cccc(-c2csc(N/N=C3\CCCC3C)n2)c1` (configuration not stated), the half-inhibitory concentration (IC50) in data set [1] stood at 26.6 nM; in data set [2], 836 nM. Moreover, the Ratio IC50 in the data set listed under Homo sapiens was 31.

With `O=C1Nc2ccccc2C1=O` [ISATIN], 0.1 µM produced 40.3% inhibition in data set [5]. The values for the inhibition at 100 µM in data set [6] and in [4] were 12.1% and 40%, respectively.

As to `COc1cccc(-c2csc(N/N=C/c3cccs3)n2)c1`, the results for the IC50 in data set [1] and in data set [2] were 494 nM and 458 nM, respectively. In addition, the Ratio IC50 in the data set filed under Homo sapiens was 0.93.

Consider `COc1cccc(-c2csc(N/N=C(\C)c3cccnc3)n2)c1`, for which the inhibition at 0.5 µM in data set [7] amounted to 65.1%; in data set [8] it was 59.1%. Besides, the IC50 stood at 3.81 nM in data set [1] and 455 nM in data set [2]. The compound further gave an inhibition at 0.005 µM in [9] of 67.2%. The inhibition at 5 µM in [10] turned out to be 63.7%. In the data set listed under Homo sapiens, the Ratio IC50 turned out to be 119.

For the compound `CCCCC/C(C)=N/Nc1nc(-c2cccc(OC)c2)cs1`, the IC50 turned out to be 6720 nM in [1] and 1150 nM in data set [2]. For the same compound, the Ratio IC50 in the data set filed under Homo sapiens came to 0.17.

`COc1cccc(-c2csc(N/N=C/c3ccncc3)n2)c1`: the IC50 in [1] was 1140 nM; in data set [2], 698 nM. The Ratio IC50 in the data set filed under Homo sapiens amounted to 0.61.

Turning to `CCCCCC/C(C)=N/Nc1nc(-c2cccc(OC)c2)cs1`, the inhibition at 100 µM in data set [3] is 40%. The same compound registered an IC50 in data set [2] of 1380 nM.

As to `COc1cccc(-c2csc(N/N=C/c3cccnc3)n2)c1`, the results for the IC50 in data set [1] and in data set [2] were 2910 nM and 538 nM, respectively. Moreover, the Ratio IC50 in the data set listed under Homo sapiens is 0.18.

Turning to `O=C(NCCN1CCOCC1)c1ccc(Cl)cc1` [MOCLOBEMIDE], the IC50 entry in data set [11] is “Not Active”.

Consider `COc1cccc(-c2csc(N/N=C/c3ccco3)n2)c1`, for which the results for the IC50 in data set [1] and in [2] were 6780 nM and 343 nM, respectively. The Ratio IC50 in the data set listed under Homo sapiens stood at 0.051.

For the compound `COc1cccc(-c2csc(N/N=C/c3c[nH]c4ccccc34)n2)c1`, the IC50 in data set [1] is 800 nM; in data set [2] it was 414 nM. Also, in the data set listed under Homo sapiens, the Ratio IC50 was 0.52.

Take `COc1cccc(-c2csc(NN=C3CCCC3)n2)c1`: the IC50 in [1] came out at 1060 nM; in [2], 592 nM. Moreover, the Ratio IC50 in the data set listed under Homo sapiens was found to be 0.56.

Take `COc1cccc(-c2csc(N/N=C/c3cccc4ccccc34)n2)c1`: at 100 µM the inhibition in data set [3] was 40%. Also, the IC50 in data set [2] is 3640 nM.

For the compound `COc1cccc(-c2csc(N/N=C(\C)c3ccncc3)n2)c1`, the results for the IC50 in [1] and in [2] were 116 nM and 3710 nM, respectively. Besides, the Ratio IC50 in the data set listed under Homo sapiens amounted to 32.

In the case of `COc1cccc(-c2csc(N/N=C3\CCCCC3C)n2)c1` (configuration not stated), the IC50 in data set [1] worked out at 12.2 nM; in [2], 737 nM. Moreover, in the data set listed under Homo sapiens, the Ratio IC50 worked out at 60.

`CCC(CC)=NNc1nc(-c2cccc(OC)c2)cs1`: the IC50 amounted to 772 nM in data set [1] and 824 nM in data set [2]. Further, the Ratio IC50 in the data set listed under Homo sapiens worked out at 1.1.

Turning to `COc1cccc(-c2csc(N/N=C(\C)c3cccs3)n2)c1`, the IC50 in data set [1] came out at 551 nM; in data set [2], 636 nM. In addition, the Ratio IC50 in the data set filed under Homo sapiens amounted to 1.15.

`COc1cccc(-c2csc(N/N=C3\CCC(C)C3)n2)c1` (configuration not stated): the values for the IC50 in data set [1] and in [2] were 231 nM and 1450 nM, respectively. The Ratio IC50 in the data set listed under Homo sapiens is 6.3.

`COc1cccc(-c2csc(N/N=C(\C)c3cc4ccccc4oc3=O)n2)c1`: the IC50 in data set [1] amounted to 6970 nM; in [2], 5560 nM. Also, the Ratio IC50 in the data set filed under Homo sapiens was found to be 0.8.
